PPC-1+TRAIL kill – kills PPC-1 cancer cells in the presence of TRAIL | PPC-1 cells + TRAIL, ATPLite viability luminescence | cell killing (% activity), % at 4 µM or 5 µM | hit rate 0.41% among 220,000 | AID 1443;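 active = cell killing above 50% in the first pass at 4 µM, then a duplicate retest at 5 µM averaging 50% or more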;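 note: plate controls were cells with TRAIL plus DMSO for no effect and medium-only wells lacking cells for full effect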
Wee1 degr inh – human Wee1 degradation inhibition, primary screen | HeLa Luc-Wee1K328M stability, luciferase luminescence; 100% = proteasome inhibitor MG132 effect | AID 1321 | reporter increase, % at 5 µM | P30291 | hit rate 1.2% among 220,000;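 active = activation above the mean of all tested compounds plus 3 SD, set per screening run, cut at about 8.8% in these data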;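 note: cells exposed to compound for 20 h before luminescence read; 0% = DMSO alone and 100% = MG132 at 30 µM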
Target sequence (P30291 whole entry K328M): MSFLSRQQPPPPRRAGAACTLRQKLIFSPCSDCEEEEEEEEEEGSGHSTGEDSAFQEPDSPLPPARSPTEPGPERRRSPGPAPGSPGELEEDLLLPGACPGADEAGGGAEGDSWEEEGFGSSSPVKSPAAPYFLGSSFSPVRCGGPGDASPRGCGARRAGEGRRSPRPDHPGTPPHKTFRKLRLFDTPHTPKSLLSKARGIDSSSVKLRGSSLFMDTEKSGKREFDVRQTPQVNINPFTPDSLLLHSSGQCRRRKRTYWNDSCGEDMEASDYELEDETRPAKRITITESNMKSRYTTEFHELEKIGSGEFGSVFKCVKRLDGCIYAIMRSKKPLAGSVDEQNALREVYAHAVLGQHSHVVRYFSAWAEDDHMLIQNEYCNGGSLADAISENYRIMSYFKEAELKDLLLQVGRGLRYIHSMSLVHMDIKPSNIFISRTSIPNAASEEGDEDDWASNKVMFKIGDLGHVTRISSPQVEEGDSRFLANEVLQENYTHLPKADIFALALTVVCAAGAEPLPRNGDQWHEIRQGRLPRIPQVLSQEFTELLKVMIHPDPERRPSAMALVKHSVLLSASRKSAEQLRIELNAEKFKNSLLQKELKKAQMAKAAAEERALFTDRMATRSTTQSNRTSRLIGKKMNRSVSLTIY
FLuc inhib CS – Photinus pyralis luciferase inhibition counter-screen; ATPLite firefly luciferase biochemical luminescence, 10 min; AID 1006; inhibition, % at 10 µM; hit rate 1.5% among 200,000; P08659;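 active = inhibition above about 50% when tested at 10 µM, limit read from the data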
FLuc stim CS – affects firefly luciferase, flagging false hits in luciferase stimulation screens; ATPlite luciferase biochemical, luminescence, 10 min; 0 = ATP-free wells, 1 = DMSO control; AID 1027; activation factor at 10 µM; 200,000 tested, under 10 active;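 active = luciferase activation factor, scaled between plate controls, of at least 2 with compound at 10 µM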
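Assay system: Luciferase/luciferin detection reagent, cell-free biochemical luciferase assay / Read-out: luciferase activation / Benchmarks: No-ATP low control, compound-free enzyme-plus-ATP high control / Medium: PBS buffer for ATP / Detection: luminescence measurement of luciferase light output / Schedule: 10 min at ambient temperature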
PKD1 kinase inh – inhibitors of human PKD1 kinase | AID 797 | Q15139 | hit rate 0.056% among 200,000 | PKD1 kinase fluorescence polarization assay | inhibition, % (concentration not given with the values); in the data active = inhibition above about 50%
C8 TRAIL sens – sensitizes caspase-8 expressing cells to TRAIL. NB7+C8 cells + TRAIL, ATPlite viability luminescence. hit rate 1% among 360,000. inhibition (viability loss, TRAIL sensitization), % at 10 µM;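 active = compounds causing at least 50% loss of cell viability in the single-dose screen, relative to plate controls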
* marks the source's active call; other numbers are inactive results; . = no result given. The list is not random: actives were taken first. Their share in the collection is about 2.2%.

SMILES | PPC-1+TRAIL kill | Wee1 degr inh | FLuc inhib CS | FLuc stim CS | PKD1 kinase inh | C8 TRAIL sens
CCn1cc(C(=O)NCc2ccco2)c(=O)c2cc(S(=O)(=O)N3CC(C)CC(C)C3)ccc21 (configuration not stated) | 54.9* | -1.1 | -7.9 | 1.1 | 11.3 | 82.9*
CC(=O)N1N=C(c2ccco2)CC1c1cccs1 (configuration not stated) | -5.2 | -1.8 | -5.9 | 1.1 | -2.2 | 5.8
O=C(c1cc(-c2ccccc2)nc2ccccc12)N1CCCC1 | . | . | . | . | . | 2.3
O=C(CSc1nnc(NC(=O)c2ccc(F)cc2F)s1)NC1CCCC1 | . | . | . | . | . | 46.9
Cc1cccc(NS(=O)(=O)c2cc(C(=O)OCC(=O)Nc3cc(C)on3)ccc2C)c1 | -10.3 | -1.8 | -4.3 | 1 | -4.7 | 8.2
COc1ccc(C2C(=O)c3ccccc3C2=O)cc1OC | 32.6 | 1.1 | 82.3* | 0.2 | -1.6 | 4.5
CCOC(=O)C1CCCN(CCC(=O)Nc2cccc(Cl)c2C)C1 (configuration not stated) | . | . | . | . | . | 2.9
CCC(CC)c1nnc(NC(=O)C2CC(=O)N(C3CCCC3)C2)s1 (configuration not stated) | . | . | . | . | . | -7.5
O=C(Nc1nnc(C23CC4CC(CC(C4)C2)C3)s1)c1ccco1 | 17.2 | 9.4* | 27.5 | 0.7 | -5.9 | 23.6
COc1ccc(-c2nnc(NC(=O)c3ccco3)s2)cc1 | . | . | . | . | . | 60.4*
COc1ccc(C(=O)COC(=O)Cc2n[nH]c(=O)c3ccccc23)c(OC)c1 | . | . | . | . | . | -14.4
Cc1cc(C2=NNC(=NC3CC3)SC2)c(C)n1Cc1ccco1 | -5.3 | -2.9 | 95.8* | 0 | 3.5 | 31.7
CCC1CCCCN1c1ccc([N+](=O)[O-])cc1/C=N/NC(=O)Cn1c2ccccc2c(=O)c2ccccc21 (configuration not stated) | 22.3 | 1.2 | -0.2 | 1 | 1.0 | 73.7*
CCn1c(CNC(=O)Cc2ccc(OC)cc2)nnc1SCC(=O)Nc1nccs1 | 35.5 | 10.7* | -0.8 | 1 | -1.1 | -15.1
CCOC(=O)C1=C(COC(=O)Cc2ccccc2F)NC(=O)NC1C (configuration not stated) | . | . | . | . | . | 6.3
COc1ccc(C2=C(N)c3ccccc3C2=O)cc1 | 39.2 | 4.0 | 56.6* | 0.4 | 5.1 | 47.2
COc1ccc(C(=O)Nc2nc3ccccc3[nH]2)cc1 | . | . | . | . | . | 90.8*
CCOC(=O)CC(NC(=O)Cn1nnc(-c2ccccc2F)n1)c1ccccc1Cl (configuration not stated) | 1.9 | -4.1 | -7.0 | 1.1 | -7.8 | 0.1
O=C(Nc1ccc(N2CCN(C(=O)c3ccccc3)CC2)cc1)c1ccc([N+](=O)[O-])o1 | 36.9 | 8.6 | -0.8 | 1 | -4.5 | 70.4*
Cc1cc(C2=NNC(=NC3CC3)SC2)c(C)n1-c1ccccc1 | 6.2 | -2.9 | 96.8* | 0 | 2.9 | 79.2*
Cc1cc2nc(-c3ccc(SCC(=O)Nc4ccc(S(=O)(=O)N5CCCC5)cc4)nc3)[nH]c2cc1C | 63.3* | 5.4 | 72.2* | 0.3 | 3.6 | 72.0*
Cc1cc(N/N=C/c2ccccc2Cl)nc(NCc2ccccc2)n1 | 45.6 | 1.4 | 59.8* | 0.4 | -3.3 | 57.3*
CCCCn1c(SCC(=O)Nc2nnc(CC)s2)nc2c1c(=O)n(C)c(=O)n2C | 19.1 | -1.5 | -7.4 | 1.1 | -23.0 | 64.3*
COc1ccc2nc(NC(=O)c3ccc([N+](=O)[O-])o3)sc2c1 | . | . | . | . | . | 54*
Cc1ccc(OCC(=O)Nc2ccc(S(=O)(=O)NC3=NCCCCC3)cc2)cc1 | . | . | . | . | . | 2.4
SMILES | PPC-1+TRAIL kill | Wee1 degr inh | FLuc inhib CS | FLuc stim CS | PKD1 kinase inh | C8 TRAIL sens
O=C(Nc1cc(=O)[nH]c2ncnn12)c1ccccc1F | 18.7 | 9.4* | . | . | . | 0.3
Cc1ccc2c(c1)sc1nc(=O)n(-c3ccccc3)c(=O)n12 | 40.8 | 9.0* | . | . | . | 29.5
Cc1cnc(NC(=O)C2COc3ccccc3O2)s1 (configuration not stated) | 11.5 | -1.7 | 51.9* | 0.5 | -2.5 | 19.3
Cc1ccc(OCc2nnc(NC(=O)c3ccco3)s2)cc1 | -4.2 | -2.2 | -4.8 | 1 | -7.1 | -3.0
C[C@@H]1CC[C@@]2(O[C@@H](CCO)C[C@H](O)[C@H]2O)O1 | . | . | . | . | . | 7.2
COc1ccc(-c2nc3ccc(C(=O)NCC(OC)OC)cc3nc2-c2ccc(OC)c(OC)c2)cc1OC | . | . | . | . | . | -5.4
COc1ccc(S(=O)(=O)N2CCc3ccccc32)cc1C(=O)N(CC(C)C)C1CCS(=O)(=O)C1 (configuration not stated) | . | . | . | . | . | 4.4
C[C@@]12C(=O)N(c3ccc(Br)cc3)C(=O)N1[C@@H]1c3ccccc3OC[C@@H]1[C@H]2c1ccccc1 | . | . | . | . | . | 22.1
CC(=O)c1ccc(OCC(=O)OCc2cc(-c3ccco3)on2)cc1 | . | . | . | . | . | -10.1
CCOC(=O)N/N=C/c1c(C)nn(-c2ccccc2Cl)c1Cl | 22.2 | 4.5 | 43.3 | 0.6 | -10.7 | 31.1
CC(=O)Oc1ccc(-c2ccc(C(=O)NCCc3ccc(S(N)(=O)=O)cc3)cc2)cc1 | . | . | . | . | . | -7.0
c1ccc2c(C3=NNC(=NC4CC4)SC3)c[nH]c2c1 | 18.9 | 3.9 | 52.7* | 0.5 | -11.5 | 33.8
Cc1ccc2c(Cl)c(C(=O)Nc3cccnc3)sc2c1 | 30.8 | 1.1 | 66.4* | 0.3 | -9.2 | 32.2
CC1(C)SC2c3ccccc3C(=O)N2C1C(=O)O (configuration not stated) | . | . | . | . | . | -17.3
Cc1cc(NC2=CC(=O)C(=O)c3ccccc32)no1 | . | . | . | . | . | 72.2*
O=C(Cc1csc(NC(=O)Nc2ccc(Cl)cc2)n1)NCc1ccccn1 | . | . | . | . | . | 53.9*
Cc1ccc(NC(=O)CCc2nc3ccccc3c(=O)[nH]2)cc1S(=O)(=O)N1CCOCC1 | . | . | . | . | . | -5.2
CC(C)C(=O)OC/C(O)=C(\C#N)c1nc2ccccc2[nH]1 | 1.8 | 6.5 | 3.9 | 1 | -0.7 | -1.3
Clc1ccc(/C=N/Nc2nnc(-c3ncc[nH]3)c3ccccc23)cc1 | 27.6 | -1.2 | 74.9* | 0.3 | 3.4 | 54.0*
O=[N+]([O-])c1ccc(-c2nc(C(Cl)Cl)c3ccccc3n2)cc1 | 12.3 | -3.8 | . | . | . | 59.9*
Cc1cc(C=C2C(=O)c3ccccc3C2=O)c(C)n1C | -21.3 | -0.3 | 37.8 | 0.6 | 9.7 | 15.1
C/C(=N\NC(=O)c1cc(-c2cccnc2)nc2ccccc12)c1ccc(O)cc1O | 51.1* | 2.5 | 1.9 | 1 | 1.9 | 8.6
O=S(=O)(Nc1nc2ccccc2nc1N1CCc2ccccc2C1)c1ccc(Br)cc1 | 56.4* | 2.9 | 45.5 | 0.5 | -2.1 | 61.0*
CCc1nc2ccccc2n1Cc1ccccc1F | 6.4 | 1.2 | -4.2 | 1 | 1.7 | -0.9
Clc1cccc(/C=N/Nc2nnc(Cl)c3ccccc23)c1 | -6.0 | 2.4 | 3.3 | 1 | -5.4 | 16.6
CCOc1ccccc1NC(=O)c1nc(S(=O)(=O)Cc2ccccc2)ncc1Cl | . | . | . | . | . | 96.3*
COc1ccc(C(=O)Nc2cc3c(cc2Cl)OCCCO3)cc1 | 17.9 | 3.6 | 39.1 | 0.6 | -4.4 | 25.0
CCCCn1c(SCC(=O)Nc2nnc(C)s2)nc2c1c(=O)n(C)c(=O)n2C | -0.5 | 1.1 | 0.0 | 1 | -11.4 | -8.1
CC(C)Oc1ccc(CNC(=S)N/N=C/c2cccnc2)cc1 | 13.6 | 9.2* | -3.8 | 1 | -2.2 | -1.3
